For assay [1], the target named is T1, Peptidyl-prolyl cis-trans isomerase FKBP4 (Homo sapiens) (UniProt Q02790).
T1 sequence (whole entry): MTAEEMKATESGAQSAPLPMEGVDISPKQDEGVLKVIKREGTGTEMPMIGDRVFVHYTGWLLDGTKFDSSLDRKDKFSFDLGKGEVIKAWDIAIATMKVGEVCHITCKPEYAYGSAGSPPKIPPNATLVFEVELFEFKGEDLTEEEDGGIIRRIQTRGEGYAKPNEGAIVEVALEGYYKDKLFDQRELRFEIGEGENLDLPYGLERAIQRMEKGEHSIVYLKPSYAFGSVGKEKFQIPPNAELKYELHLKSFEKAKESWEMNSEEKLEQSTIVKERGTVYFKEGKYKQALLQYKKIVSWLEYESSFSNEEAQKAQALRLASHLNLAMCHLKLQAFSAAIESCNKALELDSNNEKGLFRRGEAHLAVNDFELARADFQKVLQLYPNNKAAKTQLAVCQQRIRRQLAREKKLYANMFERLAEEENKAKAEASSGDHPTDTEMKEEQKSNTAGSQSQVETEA
The assay can be described thus: Increase in neurite outgrowth in chick embryo dorsal root ganglion at 1 pM in presence of NGF. It is filed as functional, tissue-based. As to conditions: Gallus gallus, target entry is the homologue from another species. In short, it runs like this:
(§1)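 DRGs from 8-day chick embryos, on rat tail collagen-coated flasks, 5-6 per flask; after 1 h attachment at 37 °C, 5% CO2, treated with compound plus 0.15 ng/mL NGF in DMEM for 48 h. DMSO stock 1 mM, final DMSO below 10^-7 M. Phase-contrast scoring of neurite number and length, averaged over 15-18 ganglia; NGF-only controls; one-way ANOVA with Student-Newman-Keuls.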

Assay [2] concerns the target T1, Peptidyl-prolyl cis-trans isomerase FKBP4 (Homo sapiens). The assay can be described thus: Increase in neurite outgrowth in chick embryo dorsal root ganglion at 100 pM in presence of NGF. The format is functional, tissue-based. As to conditions: Gallus gallus, target entry is the homologue from another species. The gist of the method: as §1
Assay [3] has the same target. Description: Increase in neurite outgrowth in chick embryo dorsal root ganglion in absence of NGF. The format is functional, tissue-based. As to conditions: Gallus gallus, target entry is the homologue from another species.
The target is the same in assay [4]. The assay can be described thus: Decrease in neurite outgrowth in chick embryo dorsal root ganglion at 1 nM in presence of NGF. The format is functional, tissue-based. The note with it: Gallus gallus, target entry is the homologue from another species. In short, it runs like this: as §1
Assay [5] has the same target. The assay can be described thus: Increase in neurite outgrowth in chick embryo dorsal root ganglion in presence of NGF. It is filed as functional, tissue-based. As to conditions: Gallus gallus, target entry is the homologue from another species. The gist of the method:
as §1

Assay [6] relates to Mus musculus. Description: Neuroprotective activity against 6-OHDA-induced Kunming mouse peripheral sympathetic nerve injury measured as norepinephrine content in submandibular gland at 10 mg/kg, sc. The format is functional. The note with it: route subcutaneous. The gist of the method: (§2)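 Adult female Kunming mice, 22 g, lesioned with 6-OHDA 8 mg/kg i.p.; compound given s.c. 4 h before lesion and daily for 4 further days; vehicle controls. Killed 2 weeks after last dose; both submandibular glands weighed and homogenized with 3,4-dihydroxybenzylamine internal standard, centrifuged 30 min; norepinephrine in supernatant by HPLC-ECD, µg/g wet weight; mean ± SEM.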

Assay [7] concerns Mus musculus. Description: Neuroprotective activity against 6-OHDA-induced Kunming mouse peripheral sympathetic nerve injury measured as norepinephrine content in submandibular gland at 2 mg/kg, sc. The note with it: route subcutaneous. The format is functional. In short, it runs like this: as §2

The source made the active and inactive calls. The rule behind the calls is not given here.

In the case of `CCCCCCC(=O)C(=O)N1[C@H](C(=O)OCCc2ccccc2Cl)CSC1(C)C`, the result in assay [1] and in assay [2] was Active.

As to `CCCCCCC(=O)C(=O)N1[C@H](C(=O)OCCCc2ccccc2)CSC1(C)C`, the result in assay [1] and in assay [2] was Active.

With `CC(C)(C)C(=O)C(=O)N1[C@H](C(=O)OCCCc2cccnc2)CSC1(C)C`, the outcome in assay [1], in assay [4] and in assay [2] was Active. The outcome in assay [3] was inactive. Besides, the Activity result in assay [5] is “Dose-dependent effect”; in the assay on Mus musculus [6], 2.31 µg/g.

In the case of `CCC(C)(C)C(=O)C(=O)N1[C@H](C(=O)OC/C=C/c2ccccc2)CSC1(C)C`, the outcome in assay [1] and in assay [2] was Active.

Consider `C=CCCCCCCCCOC(=O)[C@@H]1CSC(C)(C)N1C(=O)C(=O)C(C)(C)C`, for which the result in assay [1] and in assay [2] was Active.

Turning to `CC(C)(C)C(=O)C(=O)N1[C@H](C(=O)OCCCc2ccccc2)CSC1(C)C`, the outcome in assay [1] and in assay [2] was Active.

Turning to `C=CC[C@@H]1/C=C(\C)C[C@H](C)C[C@H](OC)[C@H]2O[C@@](O)(C(=O)C(=O)N3CCCC[C@H]3C(=O)O[C@H](/C(C)=C/[C@@H]3CC[C@@H](O)[C@H](OC)C3)[C@H](C)[C@@H](O)CC1=O)[C@H](C)C[C@@H]2OC` [TACROLIMUS ANHYDROUS], the Activity with Mus musculus [7] stood at 2.33 µg/g.

The values above are taken from ChEMBL document CHEMBL1138917, “FK506-binding protein ligands: structure-based design, synthesis, and neurotrophic/neuroprotective properties of substituted 5,5-dimethyl-2-(4-thiazolidine)carboxylates” (2006).
